Data: ChEMBL document CHEMBL1240470, “Synthesis and evaluation of some novel dibenzo[b,d]furan carboxylic acids as potential anti-diabetic agents” (Eur J Med Chem, 2010)
Calls of active or inactive are those of the source. The rule behind the calls is not given here.

Assays:
[1] = target: T1, Tyrosine-protein phosphatase non-receptor type 2 (Homo sapiens, UniProt P17706); test: Inhibition of human recombinant TCPTP after 30 mins by spectrophotometry
T1 sequence (P17706 whole entry): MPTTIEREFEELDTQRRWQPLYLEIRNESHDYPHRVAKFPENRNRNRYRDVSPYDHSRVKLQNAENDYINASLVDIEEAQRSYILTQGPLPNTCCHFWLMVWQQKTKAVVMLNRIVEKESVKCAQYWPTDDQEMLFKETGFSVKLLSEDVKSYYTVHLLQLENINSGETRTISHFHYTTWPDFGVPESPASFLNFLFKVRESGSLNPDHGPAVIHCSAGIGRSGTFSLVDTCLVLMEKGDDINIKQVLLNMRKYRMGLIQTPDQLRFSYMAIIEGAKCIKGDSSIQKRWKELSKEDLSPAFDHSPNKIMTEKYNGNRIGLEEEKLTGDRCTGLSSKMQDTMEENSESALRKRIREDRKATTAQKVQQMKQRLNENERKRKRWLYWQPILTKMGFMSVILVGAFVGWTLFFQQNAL
How it was run: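 In-house human recombinant enzyme (40 ng) was preincubated with inhibitor (1% DMSO) for 10 min at 37 °C in 25 mM Hepes pH 7.0 containing 3 mM DTT, 0.15 M NaCl, 1 mM EDTA and 0.01% NP-40. Reaction was started with 2.5 mM pNPP and followed at 405 nm for 30 min at 37 °C, then quenched with NaOH. Activity came from a p-nitrophenol standard curve.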

Mus musculus [2] = test: Antidiabetic activity in ob/ob mouse assessed as fasting plasma glucose at 10 mg/kg, ip measured on day 14 (RVb = 194 +/- 17 mg/dL); type: functional; settings: route intraperitoneal
Mus musculus [3] = test: Antidiabetic activity in ob/ob mouse assessed as plasma cholesterol level at 10 mg/kg, ip measured on day 14 (RVb = 193 +/- 4 mg/dL); type: functional; settings: route intraperitoneal
Mus musculus [4] = test: Antidiabetic activity in ob/ob mouse assessed as whole blood glucose at 10 mg/kg, ip measured on day 10 (reference value: 138 +/- 8 mg/dL); type: functional; settings: route intraperitoneal
[5] = target: Receptor-type tyrosine-protein phosphatase F (Homo sapiens, UniProt P10586)
Chain of Receptor-type tyrosine-protein phosphatase F (P10586 whole entry): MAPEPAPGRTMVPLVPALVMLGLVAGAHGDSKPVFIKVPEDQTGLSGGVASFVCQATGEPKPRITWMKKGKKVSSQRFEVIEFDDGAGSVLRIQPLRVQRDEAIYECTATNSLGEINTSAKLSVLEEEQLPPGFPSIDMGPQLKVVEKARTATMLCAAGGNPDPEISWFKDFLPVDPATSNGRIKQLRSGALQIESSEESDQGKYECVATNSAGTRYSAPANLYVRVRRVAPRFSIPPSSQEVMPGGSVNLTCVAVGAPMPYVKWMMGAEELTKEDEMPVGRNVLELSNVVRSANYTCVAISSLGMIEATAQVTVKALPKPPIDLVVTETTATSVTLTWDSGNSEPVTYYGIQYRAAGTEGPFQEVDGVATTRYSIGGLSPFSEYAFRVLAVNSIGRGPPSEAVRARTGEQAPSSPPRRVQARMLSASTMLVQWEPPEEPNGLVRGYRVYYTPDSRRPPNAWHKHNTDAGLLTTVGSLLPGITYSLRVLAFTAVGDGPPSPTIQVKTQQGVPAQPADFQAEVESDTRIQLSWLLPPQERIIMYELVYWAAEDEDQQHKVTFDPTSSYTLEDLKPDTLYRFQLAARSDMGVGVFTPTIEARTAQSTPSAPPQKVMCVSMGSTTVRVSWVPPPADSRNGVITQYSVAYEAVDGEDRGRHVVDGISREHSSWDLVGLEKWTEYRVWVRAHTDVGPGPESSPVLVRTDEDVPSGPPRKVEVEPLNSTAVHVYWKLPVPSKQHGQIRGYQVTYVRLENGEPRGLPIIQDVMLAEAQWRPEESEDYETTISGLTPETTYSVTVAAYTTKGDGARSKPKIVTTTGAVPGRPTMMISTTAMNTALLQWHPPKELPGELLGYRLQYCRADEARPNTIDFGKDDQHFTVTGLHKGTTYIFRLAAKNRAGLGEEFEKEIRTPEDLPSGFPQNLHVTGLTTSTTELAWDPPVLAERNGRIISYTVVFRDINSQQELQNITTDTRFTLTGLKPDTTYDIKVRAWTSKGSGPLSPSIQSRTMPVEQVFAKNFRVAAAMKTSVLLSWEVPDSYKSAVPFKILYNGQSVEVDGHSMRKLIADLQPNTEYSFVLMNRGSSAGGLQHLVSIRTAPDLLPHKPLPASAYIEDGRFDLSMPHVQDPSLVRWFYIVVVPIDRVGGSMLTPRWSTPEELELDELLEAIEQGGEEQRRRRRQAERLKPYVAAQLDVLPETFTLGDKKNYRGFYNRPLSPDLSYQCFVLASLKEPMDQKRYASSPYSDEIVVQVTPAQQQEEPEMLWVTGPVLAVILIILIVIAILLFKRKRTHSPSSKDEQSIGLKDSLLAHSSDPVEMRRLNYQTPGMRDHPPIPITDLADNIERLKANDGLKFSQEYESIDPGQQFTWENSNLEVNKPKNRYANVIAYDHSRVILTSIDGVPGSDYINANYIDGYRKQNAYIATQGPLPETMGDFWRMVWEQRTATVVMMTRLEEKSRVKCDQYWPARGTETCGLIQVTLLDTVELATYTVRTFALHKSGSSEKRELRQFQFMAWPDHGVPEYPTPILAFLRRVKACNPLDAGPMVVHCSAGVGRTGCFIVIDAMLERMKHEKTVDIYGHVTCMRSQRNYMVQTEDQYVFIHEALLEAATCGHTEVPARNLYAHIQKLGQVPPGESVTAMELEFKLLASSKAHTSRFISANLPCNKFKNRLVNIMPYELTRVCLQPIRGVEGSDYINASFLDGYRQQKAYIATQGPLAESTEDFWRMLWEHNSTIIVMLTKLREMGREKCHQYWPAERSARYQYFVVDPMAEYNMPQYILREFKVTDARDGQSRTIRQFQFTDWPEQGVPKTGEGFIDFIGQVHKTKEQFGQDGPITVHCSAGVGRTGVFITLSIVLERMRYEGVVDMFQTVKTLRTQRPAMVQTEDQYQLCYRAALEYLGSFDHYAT

[6] = target: T2, Tyrosine-protein phosphatase non-receptor type 1 (Homo sapiens, UniProt P18031)
T2 sequence (P18031 whole entry): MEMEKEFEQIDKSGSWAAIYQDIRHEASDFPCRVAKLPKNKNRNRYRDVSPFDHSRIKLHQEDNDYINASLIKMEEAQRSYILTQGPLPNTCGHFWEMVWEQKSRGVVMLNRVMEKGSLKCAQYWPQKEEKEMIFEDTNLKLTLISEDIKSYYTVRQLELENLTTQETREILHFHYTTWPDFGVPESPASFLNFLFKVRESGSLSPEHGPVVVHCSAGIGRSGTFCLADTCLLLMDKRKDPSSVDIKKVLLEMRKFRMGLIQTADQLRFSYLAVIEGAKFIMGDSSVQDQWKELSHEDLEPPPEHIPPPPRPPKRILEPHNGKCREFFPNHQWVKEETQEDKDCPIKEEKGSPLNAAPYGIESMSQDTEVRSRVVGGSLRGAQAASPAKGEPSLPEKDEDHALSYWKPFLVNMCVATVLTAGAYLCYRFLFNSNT

Mus musculus [7] = species: Mus musculus; settings: Plasma, 10 mg/kg
Mus musculus [8] = species: Mus musculus; settings: 10 mg/kg
Mus musculus [9] = species: Mus musculus; settings: Blood, 10 mg/kg
Mus musculus [10] = test: Antidiabetic activity in ob/ob mouse assessed as fasting plasma glucose at 10 mg/kg measured on day 14 (RVb = 194 +/- 17 mg/dL)
Mus musculus [11] = test: Antidiabetic activity in ob/ob mouse assessed as decrease in body weight at 10 mg/kg, po measured on day 15; type: functional, organism-based; parameters: dose 10 mg/kg
Mus musculus [12] = test: Antidiabetic activity in ob/ob mouse assessed as reduction in fed-state whole blood glucose at 10 mg/kg, po measured on day 7; type: functional, organism-based; parameters: dose 10 mg/kg
Mus musculus [13] = test: Antidiabetic activity in ob/ob mouse assessed as whole blood glucose at 10 mg/kg, po measured on day 10 (reference value: 139 +/- 8 mg/dL)

SMILES | IC50 [1] [nM] | IC50 [5] [nM] | IC50 [6] [nM] | also measured
O=C(O)c1cccc2c1oc1ccc(-c3csc(-c4ccc(N5CCCC5)cc4)n3)cc12 | 1660 | 2990 | 82 | Activity (Mus musculus [2]): 93 mg/dL; Activity (Mus musculus [3]): 138 mg/dL; Activity (Mus musculus [4]): 93 mg/dL; inhibition (Mus musculus [7]): inactive; inhibition (Mus musculus [8]): Active; inhibition (Mus musculus [9]): Active; Activity (Mus musculus [10]): 124 mg/dL
O=C(O)c1cccc2c1oc1ccc(-c3csc(-c4ccc([N+](=O)[O-])cc4)n3)cc12 | 348 | 2870 | 201 | 
Cc1nc(-c2ccc(Cl)cc2)sc1OCCc1cc(C(O)(C(=O)O)C(F)(F)F)ccc1OCc1ccccc1 (stereo unspecified) |  |  | 3200 | 
O=C(O)c1ccc(-c2nc(-c3ccc4oc5c(C(=O)O)cccc5c4c3)cs2)cc1 | 2100 | 3250 | 388 | 
CN(CCOc1ccc(CC2SC(=O)NC2=O)cc1)c1ccccn1.O=C(O)/C=C\C(=O)O (stereo unspecified) [ROSIGLITAZONE MALEATE] |  |  |  | inhibition (Mus musculus [11]): inactive; inhibition (Mus musculus [12]): Active; Activity (Mus musculus [13]): 90 mg/dL
Nc1ccc(-c2nc(-c3ccc4oc5c(C(=O)O)cccc5c4c3)cs2)cc1 | 693 |  | 185 | 
CCc1cc(C[C@H]2NC(=O)CN(CCCCOc3cccc(O)c3C(=O)OC)C2=O)ccc1N(C(=O)C(=O)O)c1ccccc1C(=O)O [OXALYLAMINOBENZOIC ACID] | 136 | 410 | 38 | Ki [1]: 65 nM; Ki [6]: 18 nM
O=C(O)c1cccc2c1oc1ccc(-c3csc(-c4cccc(I)c4)n3)cc12 | 1620 | 2100 | 425 | 
O=C(O)c1cccc2c1oc1ccc(-c3csc(-c4cc(Br)c(C(=O)[C@H](Cc5ccccc5)C(=O)O)c(Br)c4)n3)cc12 | 3140 | 3570 | 177 | 
Cc1ccc(-c2nc(-c3ccc4oc5c(C(=O)O)cccc5c4c3)cs2)cc1 | 730 | 1320 | 515 | 
O=C(O)c1cccc2c1oc1ccc(-c3csc(-c4ccc(N5CCOCC5)cc4)n3)cc12 | 1630 | 2940 | 280 | 
O=C(O)/C=C/c1ccc(-c2nc(-c3ccc4oc5c(C(=O)O)cccc5c4c3)cs2)cc1 | 983 | 1980 | 620 | 
CN(C)c1ccc(-c2nc(-c3ccc4oc5c(C(=O)O)cccc5c4c3)cs2)cc1 | 961 | 3750 | 257 | 
O=C(O)c1cccc2c1oc1ccc(-c3csc(-c4ccc(I)cc4)n3)cc12 | 1870 |  | 395 | 
CC1CN(c2ccc(-c3nc(-c4ccc5oc6c(C(=O)O)cccc6c5c4)cs3)cc2)CC(C)O1 (stereo unspecified) | 1430 | 2140 | 187 | 
O=C(O)c1cccc2c1oc1ccc(-c3csc(-c4ccc(N5CCCCC5)cc4)n3)cc12 | 2070 | 2070 | 121 | 
O=C(O)/C=C/c1cccc(-c2nc(-c3ccc4oc5c(C(=O)O)cccc5c4c3)cs2)c1 | 794 | 2070 | 551 | 
